# Source: ChEMBL document CHEMBL5058577, “EUbOPEN Chemogenomics Library 2 (Multiplex)” (2022)
# Test system: Fibroblast
# Test: Multiplex assay against human fibroblast
# Assay type: toxicity, cell-based
# How it was run: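 Hoechst33342, BioTracker Green Microtubule Cytoskeleton Dye, MitoTracker Red and Annexin V Alexa Fluor 680 were added to live cells at seeding, and imaging on a CQ1 microscope at 37°C and 5% CO2 followed compound addition. Gating by CellPathfinder machine learning separated cells into Hoechst high-intensity objects or normal cells, then normal cells into healthy, pyknosed or fragmented nuclei, then pyknosed cells into mitotic or apoptotic. Per cents of healthy-nucleus cells are reported for the tubulin, mitochondrial-mass and membrane-permeability phenotypes.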
# [1] = 12 h, 1 µM, compound concentration 1 uM, replicate 1
# [2] = 12 h, 1 µM, compound concentration 1 uM, replicate 2
# [3] = 12 h, 10 µM, compound concentration 10 uM, replicate 1
# [4] = 12 h, 10 µM, compound concentration 10 uM, replicate 2
# [5] = 24 h, 1 µM, compound concentration 1 uM, replicate 1
# [6] = 24 h, 1 µM, compound concentration 1 uM, replicate 2
# [7] = 24 h, 10 µM, compound concentration 10 uM, replicate 1
# [8] = 24 h, 10 µM, compound concentration 10 uM, replicate 2
# [9] = 48 h, 1 µM, compound concentration 1 uM, replicate 1
# [10] = 48 h, 1 µM, compound concentration 1 uM, replicate 2
# [11] = 48 h, 10 µM, compound concentration 10 uM, replicate 1
# [12] = 48 h, 10 µM, compound concentration 10 uM, replicate 2
structure (smiles),measurement,setting,value
Cc1cc(NC(=O)NCCN2CCC(O)(Cc3ccccc3)CC2)c2ccccc2n1 [PALOSURAN],Population Apoptotic (%),[1],37%
same,Population Fragmented Nuclei (%),[1],10%
same,Population Healthy Nuclei (%),[1],77%
same,Population Hoechst High Intensity Objects (%),[1],2%
same,Population Membrane Permeable-Phenotype (%),[1],3%
same,Population Mitochondria Different-Phenotype (%),[1],1%
same,Population Mitotic Cells (%),[1],62%
same,Population Normal (%),[1],97%
same,Population Pyknosed Nuclei (%),[1],12%
same,Population Tubulin-Different-Phenotype (%),[1],19%
same,Total Cell Count,[1],133
same,Population Apoptotic (%),[2],40%
same,Population Fragmented Nuclei (%),[2],26%
same,Population Healthy Nuclei (%),[2],44%
same,Population Hoechst High Intensity Objects (%),[2],9%
same,Population Membrane Permeable-Phenotype (%),[2],1%
same,Population Mitochondria Different-Phenotype (%),[2],13%
same,Population Mitotic Cells (%),[2],59%
same,Population Normal (%),[2],90%
same,Population Pyknosed Nuclei (%),[2],28%
same,Population Tubulin-Different-Phenotype (%),[2],46%
same,Total Cell Count,[2],143
same,Population Apoptotic (%),[3],40%
same,Population Fragmented Nuclei (%),[3],14%
same,Population Healthy Nuclei (%),[3],69%
same,Population Hoechst High Intensity Objects (%),[3],1%
same,Population Membrane Permeable-Phenotype (%),[3],0%
same,Population Mitochondria Different-Phenotype (%),[3],13%
same,Population Mitotic Cells (%),[3],59%
same,Population Normal (%),[3],98%
same,Population Pyknosed Nuclei (%),[3],15%
same,Population Tubulin-Different-Phenotype (%),[3],37%
same,Total Cell Count,[3],178
same,Population Apoptotic (%),[4],41%
same,Population Fragmented Nuclei (%),[4],28%
same,Population Healthy Nuclei (%),[4],49%
same,Population Hoechst High Intensity Objects (%),[4],6%
same,Population Membrane Permeable-Phenotype (%),[4],3%
same,Population Mitochondria Different-Phenotype (%),[4],3%
same,Population Mitotic Cells (%),[4],58%
same,Population Normal (%),[4],93%
same,Population Pyknosed Nuclei (%),[4],22%
same,Population Tubulin-Different-Phenotype (%),[4],51%
same,Total Cell Count,[4],113
same,Population Apoptotic (%),[5],53%
same,Population Fragmented Nuclei (%),[5],15%
same,Population Healthy Nuclei (%),[5],73%
same,Population Hoechst High Intensity Objects (%),[5],2%
same,Population Membrane Permeable-Phenotype (%),[5],1%
same,Population Mitochondria Different-Phenotype (%),[5],0%
same,Population Mitotic Cells (%),[5],46%
same,Population Normal (%),[5],97%
same,Population Pyknosed Nuclei (%),[5],10%
same,Population Tubulin-Different-Phenotype (%),[5],17%
same,Total Cell Count,[5],129
same,Population Apoptotic (%),[6],40%
same,Population Fragmented Nuclei (%),[6],27%
same,Population Healthy Nuclei (%),[6],50%
same,Population Hoechst High Intensity Objects (%),[6],6%
same,Population Membrane Permeable-Phenotype (%),[6],14%
same,Population Mitochondria Different-Phenotype (%),[6],21%
same,Population Mitotic Cells (%),[6],60%
same,Population Normal (%),[6],93%
same,Population Pyknosed Nuclei (%),[6],22%
same,Population Tubulin-Different-Phenotype (%),[6],62%
same,Total Cell Count,[6],119
same,Population Apoptotic (%),[7],42%
same,Population Fragmented Nuclei (%),[7],14%
same,Population Healthy Nuclei (%),[7],77%
same,Population Hoechst High Intensity Objects (%),[7],1%
same,Population Membrane Permeable-Phenotype (%),[7],0%
same,Population Mitochondria Different-Phenotype (%),[7],8%
same,Population Mitotic Cells (%),[7],57%
same,Population Normal (%),[7],98%
same,Population Pyknosed Nuclei (%),[7],8%
same,Population Tubulin-Different-Phenotype (%),[7],37%
same,Total Cell Count,[7],178
same,Population Apoptotic (%),[8],60%
same,Population Fragmented Nuclei (%),[8],30%
same,Population Healthy Nuclei (%),[8],47%
same,Population Hoechst High Intensity Objects (%),[8],3%
same,Population Membrane Permeable-Phenotype (%),[8],3%
same,Population Mitochondria Different-Phenotype (%),[8],1%
same,Population Mitotic Cells (%),[8],40%
same,Population Normal (%),[8],96%
same,Population Pyknosed Nuclei (%),[8],22%
same,Population Tubulin-Different-Phenotype (%),[8],48%
same,Total Cell Count,[8],117
same,Population Apoptotic (%),[9],50%
same,Population Fragmented Nuclei (%),[9],16%
same,Population Healthy Nuclei (%),[9],72%
same,Population Hoechst High Intensity Objects (%),[9],3%
same,Population Membrane Permeable-Phenotype (%),[9],0%
same,Population Mitochondria Different-Phenotype (%),[9],2%
same,Population Mitotic Cells (%),[9],50%
same,Population Normal (%),[9],96%
same,Population Pyknosed Nuclei (%),[9],11%
same,Population Tubulin-Different-Phenotype (%),[9],15%
same,Total Cell Count,[9],126
same,Population Apoptotic (%),[10],61%
same,Population Fragmented Nuclei (%),[10],42%
same,Population Healthy Nuclei (%),[10],44%
same,Population Hoechst High Intensity Objects (%),[10],7%
same,Population Membrane Permeable-Phenotype (%),[10],14%
same,Population Mitochondria Different-Phenotype (%),[10],14%
same,Population Mitotic Cells (%),[10],38%
same,Population Normal (%),[10],92%
same,Population Pyknosed Nuclei (%),[10],13%
same,Population Tubulin-Different-Phenotype (%),[10],61%
same,Total Cell Count,[10],149
same,Population Apoptotic (%),[11],55%
same,Population Fragmented Nuclei (%),[11],19%
same,Population Healthy Nuclei (%),[11],69%
same,Population Hoechst High Intensity Objects (%),[11],5%
same,Population Membrane Permeable-Phenotype (%),[11],0%
same,Population Mitochondria Different-Phenotype (%),[11],10%
same,Population Mitotic Cells (%),[11],44%
same,Population Normal (%),[11],94%
same,Population Pyknosed Nuclei (%),[11],10%
same,Population Tubulin-Different-Phenotype (%),[11],36%
same,Total Cell Count,[11],186
same,Population Apoptotic (%),[12],61%
same,Population Fragmented Nuclei (%),[12],38%
same,Population Healthy Nuclei (%),[12],44%
same,Population Hoechst High Intensity Objects (%),[12],2%
same,Population Membrane Permeable-Phenotype (%),[12],2%
same,Population Mitochondria Different-Phenotype (%),[12],6%
same,Population Mitotic Cells (%),[12],38%
same,Population Normal (%),[12],97%
same,Population Pyknosed Nuclei (%),[12],16%
same,Population Tubulin-Different-Phenotype (%),[12],61%
same,Total Cell Count,[12],112
Cc1cc(-c2ccc3c(c2)CC[C@H]3N2CC3(CCN(C(=O)Cc4cn5cc(C)sc5n4)CC3)C2)ncn1 [PF-5190457],Population Apoptotic (%),[1],29%
same,Population Fragmented Nuclei (%),[1],16%
same,Population Healthy Nuclei (%),[1],71%
same,Population Hoechst High Intensity Objects (%),[1],4%
same,Population Membrane Permeable-Phenotype (%),[1],1%
same,Population Mitochondria Different-Phenotype (%),[1],5%
same,Population Mitotic Cells (%),[1],70%
same,Population Normal (%),[1],96%
same,Population Pyknosed Nuclei (%),[1],11%
same,Population Tubulin-Different-Phenotype (%),[1],24%
same,Total Cell Count,[1],150
same,Population Apoptotic (%),[2],30%
same,Population Fragmented Nuclei (%),[2],18%
same,Population Healthy Nuclei (%),[2],46%
same,Population Membrane Permeable-Phenotype (%),[2],9%
same,Population Mitochondria Different-Phenotype (%),[2],0%
same,Population Normal (%),[2],95%
same,Population Pyknosed Nuclei (%),[2],34%
same,Population Tubulin-Different-Phenotype (%),[2],48%
same,Total Cell Count,[2],121
same,Population Apoptotic (%),[3],36%
same,Population Fragmented Nuclei (%),[3],17%
same,Population Healthy Nuclei (%),[3],63%
same,Population Hoechst High Intensity Objects (%),[3],4%
same,Population Membrane Permeable-Phenotype (%),[3],1%
same,Population Mitochondria Different-Phenotype (%),[3],5%
same,Population Mitotic Cells (%),[3],63%
same,Population Normal (%),[3],95%
same,Population Pyknosed Nuclei (%),[3],18%
same,Population Tubulin-Different-Phenotype (%),[3],38%
same,Total Cell Count,[3],186
same,Population Apoptotic (%),[4],45%
same,Population Fragmented Nuclei (%),[4],20%
same,Population Healthy Nuclei (%),[4],55%
same,Population Hoechst High Intensity Objects (%),[4],1%
same,Population Membrane Permeable-Phenotype (%),[4],6%
same,Population Mitochondria Different-Phenotype (%),[4],4%
same,Population Mitotic Cells (%),[4],54%
same,Population Normal (%),[4],98%
same,Population Pyknosed Nuclei (%),[4],24%
same,Population Tubulin-Different-Phenotype (%),[4],56%
same,Total Cell Count,[4],138
same,Population Apoptotic (%),[5],54%
same,Population Fragmented Nuclei (%),[5],19%
same,Population Healthy Nuclei (%),[5],72%
same,Population Hoechst High Intensity Objects (%),[5],2%
same,Population Membrane Permeable-Phenotype (%),[5],1%
same,Population Mitochondria Different-Phenotype (%),[5],4%
same,Population Mitotic Cells (%),[5],45%
same,Population Normal (%),[5],97%
same,Population Pyknosed Nuclei (%),[5],7%
same,Population Tubulin-Different-Phenotype (%),[5],26%
same,Total Cell Count,[5],141
same,Population Apoptotic (%),[6],15%
same,Population Fragmented Nuclei (%),[6],23%
same,Population Healthy Nuclei (%),[6],43%
same,Population Hoechst High Intensity Objects (%),[6],3%
same,Population Membrane Permeable-Phenotype (%),[6],5%
same,Population Mitochondria Different-Phenotype (%),[6],5%
same,Population Mitotic Cells (%),[6],84%
same,Population Normal (%),[6],96%
same,Population Pyknosed Nuclei (%),[6],32%
same,Population Tubulin-Different-Phenotype (%),[6],54%
same,Total Cell Count,[6],126
same,Population Apoptotic (%),[7],44%
same,Population Fragmented Nuclei (%),[7],19%
same,Population Healthy Nuclei (%),[7],64%
same,Population Hoechst High Intensity Objects (%),[7],3%
same,Population Membrane Permeable-Phenotype (%),[7],0%
same,Population Mitochondria Different-Phenotype (%),[7],6%
same,Population Mitotic Cells (%),[7],55%
same,Population Normal (%),[7],96%
same,Population Pyknosed Nuclei (%),[7],16%
same,Population Tubulin-Different-Phenotype (%),[7],37%
same,Total Cell Count,[7],180
same,Population Apoptotic (%),[8],53%
same,Population Fragmented Nuclei (%),[8],25%
same,Population Healthy Nuclei (%),[8],49%
same,Population Hoechst High Intensity Objects (%),[8],5%
same,Population Membrane Permeable-Phenotype (%),[8],1%
same,Population Mitochondria Different-Phenotype (%),[8],7%
same,Population Mitotic Cells (%),[8],46%
same,Population Normal (%),[8],94%
same,Population Pyknosed Nuclei (%),[8],25%
same,Population Tubulin-Different-Phenotype (%),[8],60%
same,Total Cell Count,[8],134
same,Population Apoptotic (%),[9],78%
same,Population Fragmented Nuclei (%),[9],30%
same,Population Healthy Nuclei (%),[9],59%
same,Population Hoechst High Intensity Objects (%),[9],6%
same,Population Membrane Permeable-Phenotype (%),[9],2%
same,Population Mitochondria Different-Phenotype (%),[9],2%
same,Population Mitotic Cells (%),[9],21%
same,Population Normal (%),[9],93%
same,Population Pyknosed Nuclei (%),[9],9%
same,Population Tubulin-Different-Phenotype (%),[9],23%
same,Total Cell Count,[9],157
same,Population Apoptotic (%),[10],34%
same,Population Fragmented Nuclei (%),[10],32%
same,Population Healthy Nuclei (%),[10],47%
same,Population Hoechst High Intensity Objects (%),[10],2%
same,Population Membrane Permeable-Phenotype (%),[10],14%
same,Population Mitochondria Different-Phenotype (%),[10],6%
same,Population Mitotic Cells (%),[10],65%
same,Population Normal (%),[10],97%
same,Population Pyknosed Nuclei (%),[10],20%
same,Population Tubulin-Different-Phenotype (%),[10],68%
same,Total Cell Count,[10],132
same,Population Apoptotic (%),[11],63%
same,Population Fragmented Nuclei (%),[11],22%
same,Population Healthy Nuclei (%),[11],66%
same,Population Hoechst High Intensity Objects (%),[11],6%
same,Population Membrane Permeable-Phenotype (%),[11],0%
same,Population Mitochondria Different-Phenotype (%),[11],12%
same,Population Mitotic Cells (%),[11],36%
same,Population Normal (%),[11],93%
same,Population Pyknosed Nuclei (%),[11],10%
same,Population Tubulin-Different-Phenotype (%),[11],37%
same,Total Cell Count,[11],192
same,Population Apoptotic (%),[12],62%
same,Population Fragmented Nuclei (%),[12],30%
same,Population Healthy Nuclei (%),[12],51%
same,Population Hoechst High Intensity Objects (%),[12],1%
same,Population Membrane Permeable-Phenotype (%),[12],5%
same,Population Mitochondria Different-Phenotype (%),[12],14%
same,Population Mitotic Cells (%),[12],37%
same,Population Normal (%),[12],98%
same,Population Pyknosed Nuclei (%),[12],18%
same,Population Tubulin-Different-Phenotype (%),[12],64%
same,Total Cell Count,[12],135
